{"source": "ChEMBL document CHEMBL1125917", "about": "“Synthesis of halogen-substituted 1,5-benzothiazepine derivatives and their vasodilating and hypotensive activities” (1991)", "key": {"[1]": {"species": "Cavia porcellus", "experiment": "Increase in the coronary blood flow (CBF) was determined in isolated guinea pig heart at a dose of 100 ug/heart", "format": "functional", "outline": "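Hartley guinea pig hearts perfused by the Langendorff method with modified Locke-Ringer solution containing defibrinated rabbit blood, at 40 cm H2O and 29 ± 1 °C. Compounds in saline injected into the aortic cannula at 3, 10, 30 or 100 μg/heart. Coronary flow measured by drop counter; graded by the lowest dose giving an increase of at least 0.5 mL/min.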"}, "[2]": {"test_system": "Canis familiaris", "experiment": "Antihypertensive activity by the increase in the vertebral blood flow in anesthetized dogs expressed as duration of half of the maximum change in blood flow.", "format": "functional, Canis lupus familiaris", "outline": "(§1)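 Anesthetized dogs; compounds given intraarterially. Vertebral blood flow recorded, and a dose-response curve built from peak responses. Potency given as ratio to diltiazem, calculated from the dose-response curves. Half duration is the time, in minutes, that blood flow stays at one-half of the maximum change.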"}, "[3]": {"species": "Canis familiaris", "experiment": "Antihypertensive activity expressed as the ratio of the potency evaluated by increased vertebral blood flow (VBF) to that of diltiazem.", "format": "functional, Canis lupus familiaris", "outline": "as §1"}, "[4]": {"test_system": "Rattus norvegicus", "experiment": "Hypotensive activity in SHR (spontaneously hypertensive rats) expressed as change in blood pressure(mmHg) after 4 hr dosing at a concentration of 30 mg/kg", "format": "functional", "outline": "(§2)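 Male spontaneously hypertensive rats, fasted 20 h. Compounds dissolved in deionized water and given orally (30 mg/kg; some at 100 mg/kg). Blood pressure measured by tail-cuff in conscious animals. Change (mmHg) taken from the predosing value at 1 and 4 h, or 1 and 5 h, after dosing. N = 3-6.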"}, "[5]": {"test_system": "Rattus norvegicus", "experiment": "Hypotensive activity in SHR (spontaneously hypertensive rats) expressed as change in blood pressure(mmHg) after 1 hr dosing at a concentration of 30 mg/kg", "format": "functional", "outline": "as §2"}}, "data": [{"compound": "CCCN(C)CCN1C(=O)C(OC(C)=O)C(c2ccc(OC)cc2)Sc2cc(Cl)ccc21", "note": "(stereo not given)", "values": [{"measurement": "Increase in CBF", "setting": "[1]", "result": ">0.5", "unit": "mL/min"}, {"measurement": "Half duration", "setting": "[2]", "result": 47, "unit": "min"}, {"measurement": "Potency ratio", "setting": "[3]", "result": 0.5}, {"measurement": "Change in blood pressure", "setting": "[4]", "result": -9, "unit": "delta mmHg"}, {"measurement": "Change in blood pressure", "setting": "[5]", "result": -16, "unit": "delta mmHg"}]}]}
